Test system: MS2 coat protein
Assay: apparent Kd, MS2 coat protein; higher = weaker binding; RNA-MaP array; FMN 200 µM where present
Method in brief: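 On Illumina sequencing-chip clusters, designs were transcribed by stalled E. coli RNA polymerase and titrated with SNAP-549-labelled MS2 coat protein (0.7 or 1.5 nM, doubling to 3 µM), without and then with constant ligand, in 100 mM Tris-HCl pH 7.5, 80 mM KCl, 4 mM MgCl2, BSA, DTT, yeast tRNA and Tween-20. Apparent Kd is the median of filtered per-cluster curve fits to green signal normalised to red-channel RNA signal and control-cluster median Fmax.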

[1] = designed as: ON switch for flavin mononucleotide, no ligand
[2] = ligand present: flavin mononucleotide, designed as: ON switch for flavin mononucleotide
[3] = designed as: OFF switch for flavin mononucleotide, no ligand
[4] = ligand present: flavin mononucleotide, designed as: OFF switch for flavin mononucleotide

Row | Sequence | apparent Kd [1] [nM] | apparent Kd [2] [nM] | apparent Kd [3] [nM] | apparent Kd [4] [nM]
1 | GUAGUGCUCAUAGGAUAUCGGGAACAACGUAGACAGGUUGUACAUGAGGAUCACCCAUGUAAAGUCGAGAAGGGUGAUCACGCC | 519 | 194 | – | –
2 | GGACGUCUCAUUAACAUGAGGAUCACCCAUGUCGAUAGACAUGAGGAUAUGGAUCCGAAUCGGAUCCAGAAGGCAUGGACGUCC | 1170 | 72.4 | – | –
3 | AAAUUAAGAUGAGGAUAUUGACAUGAGGAUCACCCAUGUAUUUGGGAAUGUUUACUGAAUUCUUACAAGAAGGUAUACGAACUU | – | – | 206 | 134
4 | UGCAUGUAAGGAUAUGCAACCGGCGCUCAUUCGCCGGUCAAGCAGAAGGUACAUGAGGAUCACCCAUGUGUCCG | – | – | 31.3 | 139
5 | CGCUGUCAUGCAGGAUAUGCAUUGGAUUACAAUGCAGAAGGGCGAUUACAUGAGGAUCACCCAUGUGUAGACGGUGAAGAAGAG | 137 | 13.1 | – | –
6 | AGUGUCAUCCAGAAGGAGAUGGACAUGAGGAUCACCCAUGUUCCAUGAUCUAGGAUAUGGAUGAUACAGCUACGUUUCGUAGCA | 4.61 | 4.73 | – | –
7 | GCACAUGAUACAGGAUAUGUUUUGGAUUUUAUAUGCAGUUAUUUUAUUUUGACAGAAGGGUAUACAUGAGGAUCACCCAUGUGC | – | – | 76.3 | 48.1
8 | UCUAUGUAGAUUCGUCAAUACAGUAAGGAUAUGAGAUACAUGAGGAUCACCCAUGUGCAUGUGGAUUAGAAGGUACAAUUAACU | – | – | 83.7 | 73.9
9 | AACAAACAUGAGGAUCACCCAUGUCAGGAUAUCCGAAAUAAAGAAACAAUAAUAAUAAGGAGAAGGGACUAAAU | – | – | 53.5 | 55.5
10 | AAAACAUACCGAGGAUAUUCAUAUAAUAAAUAAACAUGAGGAUCACCCAUGUGGCGAAAGCCUAGGGAGAAGGCGGAAUGCUAA | 149 | 31.8 | – | –
11 | ACACAUGAGGAUCACCCAUGUAGCUGACGUCUGCGCCAGCCACAGGAUAUACGGCAACACAAACCGUAGAAGGGUGAUAAACAC | 114 | 23 | – | –
12 | GCACUUUUAUUUGAACCGAUACGAACAUGAGGAUCACCCAUGUAGGAUAUGCUAAAAGUUGUGAUGCAGAAGGACAUUAAGUGC | – | – | 7.73 | 9.21
13 | UUUGUUUAUGUGAGGAUAUACUGUUUGUAUUGAUUGUAGAAGGUACAUGAGGAUCACCCAUGUUUUGUAUUUAU | – | – | 18.8 | 19.4
14 | CCGAAACCUCAGAAGGACCACAUGAGGAUCACCCAUGUCAAGCAAAACGGUAGGAUAUGAGGGAAAAGUCAAUAUACCCGACAG | 11.3 | 4.9 | – | –
15 | CAUUAAUUAAUUAGUUUAUACAUACAGGAUAUGUUACAUGAGGAUCACCCAUGUUUACAUGGGAUACAGAAGGGUAAAUAAAGA | – | – | 477 | 310
16 | UUAAAUCAUGUAGGAUAUGCAUGGCGAAGCUACGCAGAAGGACAUGAGGAUCACCCAUGUUAUAGCUACCGAAUAAGGUGGCAA | – | – | – | 224
17 | CAGGUGUUAGGAUAUCGGAGAUCGAGACCGACGGGAUGAGCCGAGAAGGAACAUGAGGAUCACCCAUGUAGGUG | – | – | 575 | 247
18 | CUCCGACAUGUAGGAUAUGCGUGGCGAAGCUAUGCAGAAGGACAUGAGGAUCACCCAUGUCUUUCCGUCUGCGUACAGACGGAG | – | – | 17.4 | 57.3
19 | AGUCGGAGCAGAGGAUAUUACAUGAGGAUCACCCAUGUAUAAAAUGGAAGCUGGAAACAGCAAUGUAAGAAGGCUGCUCCGACA | – | – | 64 | 296
20 | CGCCUCAGUUCAGGAUAUGUAUGGGUCUAACGAACAGAAGGGAACAUGAGGAUCACCCAUGUAAAUAGGGCCAAAGGCUUGAUA | – | – | 35.8 | 208
21 | CACCGCGACAAUGCGGUGUCACAUGAGGAUCACCCAUGUUCACAGGAUAUGCGAUAGCCAACGAAGCAGAAGGGUGAUUACUUA | 32.3 | 172 | – | –
22 | AAACCGCAAGGAUAUUGUGGCGCUGACAUGAGGAUCACCCAUGUGGUGCUAGUCCCGCUGCGAGAAGGUGUGUAAA | – | – | 12.4 | 26.8
23 | GAUUAACAUGAGGAUCACCCAUGUGAGGAUAUGGACUGGCUCACUUUCCGAUUCCCGUCUAGAAGGCGCAUCUU | – | – | 38.3 | 38.3
24 | GCGUAAGAAUUAAUUGUGACUGACAGAAGGCAAUAGUAUGUGUCCGACAUGAGGAUCACCCAUGUUGAGGAUAUGUCUUGACGC | – | – | 4.64 | 5
25 | GCGAAUAAGUGAGGAUAUACAUAAUUUAUAACUGUAGAAGGCACAAACCUCAAGACAUGAGGAUCACCCAUGUGAAAUAUCGCU | – | – | 31 | 81.8
26 | GUCAGCUCGUGAGGAUAUACAACACUGCUUCGGCAGUGUAUUACGAUCACAUGAGGAUCACCCAUGUAGAAGGCACGAGCUGAU | – | – | 15.2 | 307
27 | GCGUUCUUGUAGAAGGUACAUACGACAUCUUAUAAACGCUUGACACAUGAGGAUCACCCAUGUUGUAAGGAUAUACAUGAACGC | 6.82 | 7.03 | – | –
28 | CGGUAGGGAGGAUAUCCAAUAUAUGACAUGAGGAUCACCCAUGUUUCCACUCGUACCUCCGGAGAAGGCCCAUCCC | – | – | 19.7 | 20.4

Row | Sequence | apparent Kd [1] [nM] | apparent Kd [2] [nM] | apparent Kd [3] [nM] | apparent Kd [4] [nM]
29 | UUUUUGUCAGGAUAUACGUAGUAGAACAAUAGUACUACUACGUAGAAGGGACAUGAGGAUCACCCAUGUUCCUC | – | – | 14.8 | 30.9
30 | UCCUGGCAAGGAUAUACAUGAGGAUCACCCAUGUGGAGUCGAUGCUGAAUUCUAUUGUGUAGAAGGUGCCUUUC | – | – | 49.1 | 62.3
31 | GUAGAGUAGUGAGGAUAUACGAGAUCGAUAGAUCGGCGAUCCAAUAAUACAUGAGGAUCACCCAUGUAGAAGGCACUUCUCUAC | – | – | 7.79 | 116
32 | GUGUUGGUAGGAUAUCCACCGACAAACAUGAGGAUCACCCAUGUGACGCUCCCUUGUCUUGGAGAAGGGCCGGCAU | – | – | 50.4 | 49.1
33 | GGAUGUCAAAGACAUCCAAUUCGAACAUGAGGAUCACCCAUGUAGGAUAUGCUACUCAAAGAGUAGCAGAAGGACAUGUGCUUU | – | – | 36.6 | 183
34 | UGAUAGGACAGAGGAUAUACAGAUAGGAUCUACUAUCAAACAGUCCUGACAUGAGGAUCACCCAUGUAGAAGGCUGUCCUAUCU | – | – | 22.7 | 98.8
35 | GCUUGAGCUGUGAGGAUAUGAGUUCGGAAAUGAGCUUAGAAGGCACAUGAGGAUCACCCAUGUAAGGUUCGAGU | – | – | 38 | 17.7
36 | AUCUUGUCAGGAUAUCUGACAAGUGACUUCGGUCACAGUUCAGAGAAGGUACAUGAGGAUCACCCAUGUAGAAC | – | – | 17.4 | 18.6
37 | GGACGUCACAUCUACAUGAGGAUCACCCAUGUCUCUUGAGAUGAGGAUAUGUAUACGAAUCGUUUAUAGAAGGCAUGGACGUCC | 348 | 325 | – | –
38 | AAGAGCGAUUCUCCCUUCCUACAUGAGGAUCACCCAUGUACGAGAAGGCGCCGUGGAUACCACGGUGAGGAUAUCGUGCGUUAC | – | – | 4.55 | 5.13
39 | GUGUACAGAGGAUAUACAUAAGCUAGGAAACUAGCUACUUCACAUGAGGAUCACCCAUGUAGAAGGCUGUACAC | – | – | 16.1 | 16.3
40 | AAUUAACUCACAGGAUAUAGCAGAGGUCGAGUGUACUUACAGGCGACGAGGCUAGAAGGGUGACCACAUGAGGAUCACCCAUGU | 621 | 103 | – | –
41 | UGAUAGGACAGAGGAUAUACGUAUAGUUACCUCUACAUGAGGAUCACCCAUGUAGAAGGCUGUCCUAUCUAAGUCGGAAACGAC | – | – | 4.77 | 5.78
42 | GAGUGCUGAGGAUAUACAUGAGGAUCACCCAUGUGCUUCAGCUAGGAGACUAGCAUUGGUAGAAGGCAGUACUC | – | – | 11.2 | 46
43 | UAGAAGUCAGGAUAUGCUGCUCGUCACUUGCGUGAUGAGUAGCAGAAGGGACAUGAGGAUCACCCAUGUAAAGU | – | – | 52.5 | 91
44 | AAACAAAGGUGGAAACGGGAACCACAUGAGGAUCACCCAUGUAAGGAUAUCGACCAGCGGUGCGGCGAGAAGGUACAUAGGAAC | – | – | 20.3 | 29.7
45 | CUGCCUUAUGUAGGAUAUGCAUAGCAUUGCUAUGCAGAAGGACAUGAGGAUCACCCAUGUAUGUAAUCAAUACAUAUCUGGCAG | – | – | 20.4 | 119
46 | AGUAGAUCAGGAUAUACAUAAAUGAUAAUUAUGUAAAUUCUACAUGAGGAUCACCCAUGUAGAAGGGAUCUACA | – | – | 14.4 | 14
47 | UGAUAGGACAGAGGAUAUACCGAUAGGAUCUACUAUCGAAUAAUCCUCACAUGAGGAUCACCCAUGUAGAAGGCUGUCCUAUCU | – | – | 19.7 | 144
48 | GCCGUCAACGUAGGAUAUCUUCAGCCACAGCACAUUGCUGUACAUGAGGAUCACCCAUGUCCUGGAGAGAAGGACGGACGGCAG | 108 | 19.6 | – | –
49 | GUAACAUGAGGAUCACCCAUGUAUAGAACACUCAAUAGAUCUGAGGAUAUACUAGAAUUUACGUAGUAGAAGGCAGUGGGUACA | 64.1 | 33.6 | – | –
50 | GUAAAGUGAGGAUAUGGUGAGUAGUGCCUGAGCGCUGCUCACCAGAAGGCACAUGAGGAUCACCCAUGUAUAGC | – | – | 14.7 | 27.1
51 | CGCAAUAUACAGAAGGAGUUAUUUAGAGGUUUACUAGGAUAUGUUCACAUGAGGAUCACCCAUGUCAUAUGGUUUUUUAUUGCG | – | – | 10.1 | 8.96
52 | AUAUAACAUGAGGAUCACCCAUGUCAGGAUAUCGAACCCAACACAACCAAAAUGUCGGCGAGAAGGGACAAAAA | – | – | 35.4 | 32.7
53 | GUAGCAUCAAUUAUACAUGAGGAUCACCCAUGUUACAUGGGUAAGGAUAUUGAGGUUAUUAUUGGCAAGAAGGUACUAUGCUAC | 409 | 168 | – | –
54 | UAAGUUGAGGAGAAGGGAGCACAUGAGGAUCACCCAUGUGGUUCUUUGUGCUCAGGAUAUCCAUGGAGCUCCGUCGCGUUCCAG | – | – | 103 | 19.1
55 | CCAGCAACAUGAGGAUCACCCAUGUAGGAUAUCGCUAUUGUAAUCAUGAAACAUGAUUACAAUAGCGAGAAGGACAUAUGCUAA | – | – | 9.29 | 10.2
